Measurements taken from ChEMBL document CHEMBL3351752, “Discovery and in vivo evaluation of alcohol-containing benzothiazoles as potent dual-targeting bacterial DNA supercoiling inhibitors” (Bioorg Med Chem Lett, 2014).
≈ marks a conversion by molar mass, not a printed value.

Columns and labels:
Staphylococcus aureus [1] = test: Antibacterial activity against Staphylococcus aureus ATCC 29213 assessed as growth inhibition; assay type: functional
Staphylococcus aureus [2] = test: Antibacterial activity against Staphylococcus aureus ATCC 29213 assessed as growth inhibition in presence of 50% horse serum; assay type: functional
Haemophilus influenzae = test: Antibacterial activity against Haemophilus influenzae 49247 assessed as growth inhibition; assay type: functional
Streptococcus pyogenes [3] = test: Antibacterial activity against Streptococcus pyogenes 51339 assessed as growth inhibition; assay type: functional
Staphylococcus aureus [4] = test: Inhibition of Staphylococcus aureus DNA gyrase ATPase subunit GyrA2/GyrB2 after 60 mins by malachite green staining assay
Streptococcus pyogenes [5] = test: Antimicrobial activity against Streptococcus pyogenes harboring ParE A53S mutant assessed as growth inhibition; assay type: functional
Staphylococcus aureus [6] = test: Antimicrobial activity against Staphylococcus aureus harboring GyrB T173N mutant assessed as growth inhibition; assay type: functional
[7] = Fraction unbound in mouse plasma by ultracentrifugation; assay type: ADME, cell-free
Summary of the method: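 Compound at 10 µM (1% DMSO) was equilibrated in neat plasma at 37 °C for 60 min. Duplicate aliquots were ultracentrifuged at 250,000g for 4.2 h at 37 °C. Free compound in the plasma-water supernatant was compared with uncentrifuged samples incubated alike. Uncentrifuged samples kept at 20 °C checked degradation, and diltiazem served as stability control. Analysis was by LCMS.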

| fraction unbound [7] | Compound | MIC (Staphylococcus aureus [1]) | MIC (Staphylococcus aureus [2]) | MIC (Haemophilus influenzae) | MIC (Streptococcus pyogenes [3]) | inhibitory concentration (Staphylococcus aureus [4]) | MIC (Streptococcus pyogenes [5]) | MIC (Staphylococcus aureus [6]) |
| --- | --- | --- | --- | --- | --- | --- | --- | --- |
|  | CCNC(=O)Nc1nc2cc(-c3cnc(C4(O)CCOCC4)nc3)cc(-c3ccccn3)c2s1 | 0.06 mg/L (≈ 0.126 µM) | 0.12 mg/L | 1 mg/L (≈ 2.1 µM) | 0.12 mg/L (≈ 0.252 µM) | 0.005 µg/mL | 2 mg/L (≈ 4.2 µM) | 0.25 mg/L (≈ 0.525 µM) |
|  | CCNC(=O)Nc1nc2cc(-c3cnc(C(O)(CC)CC)nc3)cc(-c3ccccn3)c2s1 | 0.25 mg/L (≈ 0.54 µM) | 4 mg/L | 8 mg/L (≈ 17.3 µM) | 0.5 mg/L (≈ 1.08 µM) | 0.017 µg/mL | 8 mg/L (≈ 17.3 µM) | 1 mg/L (≈ 2.16 µM) |
| 0.061 | CCNC(=O)Nc1nc2cc(-c3cnc(C(C)(C)O)nc3)cc(-c3cc(CN4CC[C@H](F)C4)ccn3)c2s1 | 0.12 mg/L (≈ 0.224 µM) | 0.25 mg/L | 2 mg/L (≈ 3.73 µM) | 0.06 mg/L (≈ 0.112 µM) | 0.008 µg/mL |  |  |
|  | CCNC(=O)Nc1nc2cc(-c3cnc(C4(O)CCNCC4)nc3)cc(-c3ccccn3)c2s1 | 8 mg/L (≈ 16.8 µM) | 4 mg/L | > 16 mg/L | 2 mg/L (≈ 4.21 µM) | 0.01 µg/mL | > 16 mg/L | > 16 mg/L |
|  | CCNC(=O)Nc1nc2cc(-c3cnc([C@@H](O)[C@H](O)C(F)(F)F)nc3)cc(-c3ccccn3)c2s1 (racemic) | 0.06 mg/L (≈ 0.119 µM) | 0.25 mg/L | 0.5 mg/L (≈ 0.991 µM) | 0.12 mg/L (≈ 0.238 µM) | 0.005 µg/mL | 1 mg/L (≈ 1.98 µM) | 0.25 mg/L (≈ 0.496 µM) |
|  | CCNC(=O)Nc1nc2cc(-c3cnc(C(O)CN4CCOCC4)nc3)cc(-c3ccccn3)c2s1 (racemic) | 0.12 mg/L (≈ 0.237 µM) | 0.25 mg/L | 2 mg/L (≈ 3.96 µM) | 0.12 mg/L (≈ 0.237 µM) | 0.011 µg/mL | 2 mg/L (≈ 3.96 µM) | 1 mg/L (≈ 1.98 µM) |
|  | CCNC(=O)Nc1nc2cc(-c3cnc(C4(O)CNC4)nc3)cc(-c3ccccn3)c2s1 | > 16 mg/L | > 16 mg/L | > 16 mg/L | 8 mg/L (≈ 17.9 µM) | 0.029 µg/mL | > 16 mg/L | > 16 mg/L |
| 0.194 | CCNC(=O)Nc1nc2cc(-c3cnc(C(C)(C)O)nc3)cc(-c3cc(CN4CCC(C)(O)C4)ccn3)c2s1 (configuration not stated) | 0.5 mg/L (≈ 0.913 µM) | 0.25 mg/L | 8 mg/L (≈ 14.6 µM) | 0.25 mg/L (≈ 0.456 µM) | 0.008 µg/mL |  |  |
|  | CCNC(=O)Nc1nc2cc(-c3cnc(C(O)CC)nc3)cc(-c3ccccn3)c2s1 (racemic) | 0.06 mg/L (≈ 0.138 µM) | 0.25 mg/L | 1 mg/L (≈ 2.3 µM) | 0.06 mg/L (≈ 0.138 µM) | 0.006 µg/mL | 1 mg/L (≈ 2.3 µM) | 0.25 mg/L (≈ 0.575 µM) |
| 0.063 | CCNC(=O)Nc1nc2cc(-c3cnc(C(C)(C)O)nc3)cc(-c3cc(CN4CC[C@@H](F)C4)ccn3)c2s1 | 0.06 mg/L (≈ 0.112 µM) | 0.25 mg/L | 1 mg/L (≈ 1.87 µM) | 0.06 mg/L (≈ 0.112 µM) | 0.005 µg/mL |  |  |
|  | CCNC(=O)Nc1nc2cc(-c3cnc(C(O)C4CC4)nc3)cc(-c3ccccn3)c2s1 (racemic) | 0.06 mg/L (≈ 0.134 µM) | 0.25 mg/L | 0.5 mg/L (≈ 1.12 µM) | 0.06 mg/L (≈ 0.134 µM) | 0.008 µg/mL | 1 mg/L (≈ 2.24 µM) | 0.25 mg/L (≈ 0.56 µM) |
|  | CCNC(=O)Nc1nc2cc(-c3cnc(C(O)CO)nc3)cc(-c3ccccn3)c2s1 (racemic) | 0.12 mg/L (≈ 0.275 µM) | 0.5 mg/L | 0.5 mg/L (≈ 1.15 µM) | 0.12 mg/L (≈ 0.275 µM) | 0.006 µg/mL | 2 mg/L (≈ 4.58 µM) | 2 mg/L (≈ 4.58 µM) |
| 0.22 | CCNC(=O)Nc1nc2cc(-c3cnc(C(C)(C)O)nc3)cc(-c3cc(CN4CC(O)C4)ccn3)c2s1 | 1 mg/L (≈ 1.92 µM) | 1 mg/L | 2 mg/L (≈ 3.85 µM) | 0.25 mg/L (≈ 0.481 µM) | 0.004 µg/mL |  |  |
|  | CCCC(O)c1ncc(-c2cc(-c3ccccn3)c3sc(NC(=O)NCC)nc3c2)cn1 (racemic) | 0.03 mg/L (≈ 0.0669 µM) | 0.25 mg/L | 1 mg/L (≈ 2.23 µM) | 0.06 mg/L (≈ 0.134 µM) | 0.007 µg/mL | 2 mg/L (≈ 4.46 µM) | 0.25 mg/L (≈ 0.557 µM) |
| 0.09 | CCNC(=O)Nc1nc2cc(-c3cnc(C(C)(C)O)nc3)cc(-c3cc(CN4CC[C@@H](OC)C4)ccn3)c2s1 | 0.25 mg/L (≈ 0.456 µM) | 0.5 mg/L | 4 mg/L (≈ 7.3 µM) | 0.25 mg/L (≈ 0.456 µM) | 0.009 µg/mL |  |  |
|  | CCNC(=O)Nc1nc2cc(-c3cnc(C4(O)CCSCC4)nc3)cc(-c3ccccn3)c2s1 | 0.12 mg/L (≈ 0.244 µM) | 1 mg/L | 2 mg/L (≈ 4.06 µM) | 0.5 mg/L (≈ 1.01 µM) | 0.005 µg/mL | 4 mg/L (≈ 8.12 µM) | 0.25 mg/L (≈ 0.507 µM) |
|  | CCNC(=O)Nc1nc2cc(-c3cnc(C4(O)CCCC4)nc3)cc(-c3ccccn3)c2s1 | 0.03 mg/L (≈ 0.0651 µM) | 0.5 mg/L | 1 mg/L (≈ 2.17 µM) | 0.12 mg/L (≈ 0.261 µM) | 0.005 µg/mL | 2 mg/L (≈ 4.34 µM) | 0.25 mg/L (≈ 0.543 µM) |
|  | CCNC(=O)Nc1nc2cc(-c3cnc(C4(O)CCS(=O)(=O)CC4)nc3)cc(-c3ccccn3)c2s1 | 0.25 mg/L (≈ 0.477 µM) | 0.5 mg/L | 1 mg/L (≈ 1.91 µM) | 0.25 mg/L (≈ 0.477 µM) | 0.006 µg/mL | 2 mg/L (≈ 3.81 µM) | 1 mg/L (≈ 1.91 µM) |
|  | CCNC(=O)Nc1nc2cc(-c3cnc(C(O)C(C)(C)C)nc3)cc(-c3ccccn3)c2s1 (racemic) | 0.12 mg/L (≈ 0.259 µM) | 2 mg/L |  | 0.12 mg/L (≈ 0.259 µM) | 0.012 µg/mL | 2 mg/L (≈ 4.32 µM) | 0.25 mg/L (≈ 0.54 µM) |
|  | CCNC(=O)Nc1nc2cc(-c3cnc(C4(O)CCCCC4)nc3)cc(-c3ccccn3)c2s1 | 8 mg/L (≈ 16.9 µM) |  | > 16 mg/L | 8 mg/L (≈ 16.9 µM) | 0.054 µg/mL | > 16 mg/L | > 16 mg/L |
|  | CCNC(=O)Nc1nc2cc(-c3cnc(C4(O)CCOCC4O)nc3)cc(-c3ccccn3)c2s1 (racemic) | 0.5 mg/L (≈ 1.02 µM) | 0.5 mg/L | 2 mg/L (≈ 4.06 µM) | 0.12 mg/L (≈ 0.244 µM) | 0.009 µg/mL | 2 mg/L (≈ 4.06 µM) | 4 mg/L (≈ 8.12 µM) |
|  | CCNC(=O)Nc1nc2cc(-c3cnc([C@@H](O)[C@H](O)C(F)F)nc3)cc(-c3ccccn3)c2s1 (racemic) | 0.06 mg/L (≈ 0.123 µM) | 0.25 mg/L | 0.25 mg/L (≈ 0.514 µM) | 0.12 mg/L (≈ 0.247 µM) | 0.004 µg/mL | 1 mg/L (≈ 2.06 µM) | 0.5 mg/L (≈ 1.03 µM) |
|  | CCNC(=O)Nc1nc2cc(-c3cnc(C4(O)CCN(C)CC4)nc3)cc(-c3ccccn3)c2s1 | 1 mg/L (≈ 2.04 µM) | 0.5 mg/L | 8 mg/L (≈ 16.3 µM) | 1 mg/L (≈ 2.04 µM) | 0.011 µg/mL | 8 mg/L (≈ 16.3 µM) | 8 mg/L (≈ 16.3 µM) |
|  | CCNC(=O)Nc1nc2cc(-c3cnc([C@@H](O)[C@@H](O)C(F)(F)F)nc3)cc(-c3ccccn3)c2s1 (racemic) | 0.12 mg/L (≈ 0.238 µM) | 0.25 mg/L | 0.5 mg/L (≈ 0.991 µM) | 0.12 mg/L (≈ 0.238 µM) | 0.004 µg/mL | 1 mg/L (≈ 1.98 µM) | 0.5 mg/L (≈ 0.991 µM) |
|  | CCNC(=O)Nc1nc2cc(-c3cnc(C(C)(O)CO)nc3)cc(-c3ccccn3)c2s1 (racemic) | 0.12 mg/L (≈ 0.266 µM) | 0.25 mg/L | 0.5 mg/L (≈ 1.11 µM) | 0.12 mg/L (≈ 0.266 µM) | 0.006 µg/mL | 2 mg/L (≈ 4.44 µM) | 1 mg/L (≈ 2.22 µM) |
|  | CCNC(=O)Nc1nc2cc(-c3cnc(C4(O)COC4)nc3)cc(-c3ccccn3)c2s1 | 0.06 mg/L (≈ 0.134 µM) | 0.12 mg/L | 0.5 mg/L (≈ 1.11 µM) | 0.12 mg/L (≈ 0.268 µM) | 0.006 µg/mL | 2 mg/L (≈ 4.46 µM) | 0.5 mg/L (≈ 1.11 µM) |
|  | CCNC(=O)Nc1nc2cc(-c3cnc([C@@H](O)[C@@H](C)O)nc3)cc(-c3ccccn3)c2s1 (racemic) | 0.25 mg/L (≈ 0.555 µM) | 0.25 mg/L | 1 mg/L (≈ 2.22 µM) | 0.12 mg/L (≈ 0.266 µM) | 0.007 µg/mL | 1 mg/L (≈ 2.22 µM) | 1 mg/L (≈ 2.22 µM) |
